Measured values taken from ChEMBL document CHEMBL5346966, “Discovery and Characterization of PROTACs Targeting Tissue Transglutaminase (TG2)” (J Med Chem, 2023).
Calls of active or inactive are those of the source. No cut-off for these calls is given here.

Experiments:
[1] = target: T1, Protein-glutamine gamma-glutamyltransferase (Homo sapiens) (UniProt P21980); assay: Induction of TG2 degradation in human SK-OV-3 cells assessed as reduction in TG2 level at 0.1 to 10 uM measured after 6 hrs by Western blot analysis; format: cell-based; details: dose 0.1-10 µM
T1 sequence (whole entry): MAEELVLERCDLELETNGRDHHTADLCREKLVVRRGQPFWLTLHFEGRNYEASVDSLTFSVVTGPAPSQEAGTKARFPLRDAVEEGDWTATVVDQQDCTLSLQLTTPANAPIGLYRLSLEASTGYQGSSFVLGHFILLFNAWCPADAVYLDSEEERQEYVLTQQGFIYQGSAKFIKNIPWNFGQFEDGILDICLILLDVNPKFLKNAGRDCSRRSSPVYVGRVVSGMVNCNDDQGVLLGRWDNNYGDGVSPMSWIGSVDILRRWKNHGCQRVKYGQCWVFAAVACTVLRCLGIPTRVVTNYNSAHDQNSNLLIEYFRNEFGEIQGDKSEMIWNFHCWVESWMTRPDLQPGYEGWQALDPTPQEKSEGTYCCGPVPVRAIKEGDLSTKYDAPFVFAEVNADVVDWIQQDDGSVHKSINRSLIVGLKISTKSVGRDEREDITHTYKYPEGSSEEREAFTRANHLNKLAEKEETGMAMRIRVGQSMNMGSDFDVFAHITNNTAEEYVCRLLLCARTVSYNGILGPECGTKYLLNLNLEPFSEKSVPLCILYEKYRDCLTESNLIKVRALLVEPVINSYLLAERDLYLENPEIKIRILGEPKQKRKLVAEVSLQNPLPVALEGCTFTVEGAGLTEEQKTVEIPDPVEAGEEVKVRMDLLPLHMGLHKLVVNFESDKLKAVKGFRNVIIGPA

SK-OV-3 [2] = assay: Inhibition of cell migration in human SK-OV-3 cells at 10 uM incubated for 18 hrs by crystal violet staining based transwell migration assay; format: functional
In short: (§1)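 Transwell migration through 8 μm pores: 15,000 OVCAR5 or SKOV3 cells in serum-free medium with compound or control in upper chamber, 10% serum below. After 18 h, migrated cells fixed in 4% PFA, stained with crystal violet and counted at 40×. n = 3.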

SK-OV-3 [3] = assay: Inhibition of cell migration in human SK-OV-3 cells at 10 uM incubated for 18 hrs by crystal violet staining based wound healing assay; format: functional
SK-OV-3 [4] = assay: Inhibition of cell adhesion to fibronectin in human SK-OV-3 cells at 10 uM incubated for 6 hrs by CCK-8 assay; format: functional, cell-based
In short: (§2)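 Wells coated for 1 h with 10 μg/mL fibronectin in PBS. After PBS wash, attached cells counted by CCK-8 absorbance at […]. n = 3.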

OVCAR-5 [5] = assay: Inhibition of cell migration in human OVCAR-5 cells at 10 uM incubated for 18 hrs by crystal violet staining based transwell migration assay; format: functional; in short: as §1
[6] = target: T1, Protein-glutamine gamma-glutamyltransferase (Homo sapiens); assay: Induction of TG2 degradation in human OVCAR-5 cells assessed as reduction in TG2 level at 0.1 to 10 uM measured after 6 hrs by Western blot analysis; format: cell-based; details: dose 0.1-10 µM
In short: (§3)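 Cells on 6 cm dishes treated for 6 or 24 h; OVCAR5 at 0.1, 1 and 10 μM, SKOV3 at 1 and 10 μM; DMSO control. RIPA lysates quantified by Bradford, then western blot with anti-TG2 and GAPDH antibodies (1:1000, overnight 4 °C). Bands quantified by densitometry; n = 3.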

OVCAR-5 [7] = assay: Inhibition of cell migration in human OVCAR-5 cells at 10 uM incubated for 18 hrs by crystal violet staining based wound healing assay; format: functional
OVCAR-5 [8] = assay: Inhibition of cell adhesion to fibronectin in human OVCAR-5 cells at 10 uM incubated for 6 hrs by CCK-8 assay; format: functional, cell-based; in short: as §2
[9] = target: T1, Protein-glutamine gamma-glutamyltransferase (Homo sapiens); assay: Induction of TG2 degradation in human OVCAR-5 cells assessed as reduction in TG2 level measured within 6 hrs by Western blot analysis; format: cell-based; details: dose 0.1-10 µM
[10] = target: T1, Protein-glutamine gamma-glutamyltransferase (Homo sapiens); assay: Induction of TG2 degradation in human SK-OV-3 cells assessed as reduction in TG2 level at 0.1 to 30 uM by Western blot analysis; format: cell-based; details: dose 0.1-30 µM, time 2-12 hrs, TDE = time-dependent effect
In short: (§4)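 SKOV3 cells treated with 0.1, 0.3, 1, 3, 10 or 30 μM for 0, 2, 6, 12 and 24 h. TG2 measured by western blot of RIPA lysates with GAPDH reprobe after stripping, followed by densitometry. n = 3 experimental replicates.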

[11] = target: T1, Protein-glutamine gamma-glutamyltransferase (Homo sapiens); assay: Induction of TG2 degradation in human SK-OV-3 cells assessed as reduction of TG2 level at 1 to 10 uM measured after 12 hrs by Western blot analysis; format: cell-based; details: dose 1-10 µM, time 24.0 hrs, in the assay text read “24 hrs” for “12 hrs”; in short: as §4
[12] = target: T1, Protein-glutamine gamma-glutamyltransferase (Homo sapiens); assay: Induction of TG2 degradation in human OVCAR-5 cells assessed as reduction of TG2 level at 1 to 10 uM measured after 24 hrs by Western blot analysis; details: dose 1-10 µM
[13] = target: T1, Protein-glutamine gamma-glutamyltransferase (Homo sapiens); assay: Induction of TG2 degradation in human SK-OV-3 cells assessed as reduction in TG2 level measured after 2 to 12 hrs by Western blot analysis; format: cell-based; details: dose 0.1-30 µM, time 2-12 hrs; in short: as §4
[14] = target: T1, Protein-glutamine gamma-glutamyltransferase (Homo sapiens); assay: Induction of TG2 degradation in human SK-OV-3 cells assessed as maximal degradation at 10 to 30 uM measured after 6 hrs by Western blot analysis; format: cell-based; details: dose 10-30 µM; in short: as §4
[15] = target: T1, Protein-glutamine gamma-glutamyltransferase (Homo sapiens); assay: Induction of TG2 degradation in human OVCAR-5 cells assessed as reduction in TG2 level at 10 uM incubated for 6 hrs in presence of VHL-L by Western blot analysis; format: cell-based
In short: (§5)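 OVCAR5 or SKOV3 cells treated for 6 h with compound at 10 μM plus 10 μM VHL ligand as competitor. TG2 measured by western blot with densitometry against control. n = 3.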

[16] = target: T1, Protein-glutamine gamma-glutamyltransferase (Homo sapiens); assay: Induction of TG2 degradation in human SK-OV-3 cells assessed as reduction of TG2 level at 10 uM incubated for 6 hrs followed by MG132 addition and measured after 8 hrs by Western blot analysis; format: cell-based; details: time 14.0 hrs
In short: (§6)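 Proteasome dependence checked in OVCAR5 or SKOV3 cells: compound at 10 μM for 6 h, with MG132 at 20 μM for 8 h. TG2 measured by western blot, and band intensity expressed relative to DMSO control. n = 3.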

SK-OV-3 [17] = assay: Cytotoxicity against human SK-OV-3 cells assessed as cell death at 0.1 to 30 uM treated every 6 to 8 hrs for 5 days by CCK-8 assay; format: functional, cell-based; details: dose 0.1-30 µM, time 5.0 day
In short: (§7)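 OVCAR5 and SKOV3 cells in 96-well plates given compound at 0.1, 0.3, 1, 3, 10 or 30 μM, redosed every 6–8 h over 5 days. Viable cells measured by CCK-8 absorbance at […]. n = 3.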

[18] = target: T1, Protein-glutamine gamma-glutamyltransferase (Homo sapiens); assay: Induction of TG2 degradation in human SK-OV-3 cells assessed as reduction of TG2 level treated every 6 to 8 hrs for 24 hrs by Western blot analysis; format: cell-based; details: dose 1-10 µM
In short: (§8)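 OVCAR5 or SKOV3 cells given compound at 1 or 10 μM, redosed every 6–8 h over 24 h. TG2 measured at 24 h by western blot of RIPA lysates.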

[19] = target: T1, Protein-glutamine gamma-glutamyltransferase (Homo sapiens); assay: Induction of TG2 degradation in human OVCAR-5 cells assessed as reduction in TG2 level at 10 uM incubated for 6 hrs followed by MG132 addition and measured after 8 hrs by Western blot analysis; format: cell-based; details: time 14.0 hrs; in short: as §6
[20] = target: T1, Protein-glutamine gamma-glutamyltransferase (Homo sapiens); assay: Potency index, ratio of MT4 KD to test compound KD for binding affinity to TG2 (unknown origin) assessed as dissociation constant at 30 degree C by isothermal titration calorimetry
OVCAR-5 [21] = assay: Cytotoxicity against human OVCAR-5 cells assessed as cell death at 0.1 to 30 uM treated every 6 to 8 hrs for 5 days; format: functional, cell-based; details: dose 0.1-30 µM, time 5.0 day; in short: as §7
[22] = target: T1, Protein-glutamine gamma-glutamyltransferase (Homo sapiens); assay: Induction of TG2 degradation in human OVCAR-5 cells assessed as reduction in TG2 level at 0.1 to 10 uM measured after 24 hrs by Western blot analysis; format: cell-based; details: dose 0.1-10 µM; in short: as §3
[23] = target: T1, Protein-glutamine gamma-glutamyltransferase (Homo sapiens); assay: Induction of TG2 degradation in human SK-OV-3 cells assessed as reduction in TG2 level at 0.1 to 10 uM measured after 24 hrs by Western blot analysis; format: cell-based; details: dose 0.1-10 µM
[24] = target: T1, Protein-glutamine gamma-glutamyltransferase (Homo sapiens); assay: Induction of TG2 degradation in human OVCAR-5 cells assessed as reduction of TG2 level treated every 6 to 8 hrs for 24 hrs by Western blot analysis; format: cell-based; details: dose 1-10 µM; in short: as §8
[25] = target: T1, Protein-glutamine gamma-glutamyltransferase (Homo sapiens); assay: Induction of TG2 degradation in human SK-OV-3 cells assessed as reduction in TG2 level measured within 6 hrs by Western blot analysis; format: cell-based; details: dose 0.1-10 µM
[26] = target: T1, Protein-glutamine gamma-glutamyltransferase (Homo sapiens); assay: Induction of TG2 degradation in human SK-OV-3 cells assessed as reduction in TG2 level at 10 uM incubated for 6 hrs in presence of VHL-L by Western blot analysis; format: cell-based; in short: as §5
[27] = target: T2, Protein-glutamine gamma-glutamyltransferase (Homo sapiens, UniProt P21980); assay: Binding affinity to TG2 (unknown origin) assessed as dissociation constant at 30 degree C by isothermal titration calorimetry
T2 sequence (P21980 whole entry): T1 sequence (whole entry)

SMILES | Activity [1] | inhibition (SK-OV-3 [2]) | inhibition (SK-OV-3 [3]) | inhibition (SK-OV-3 [4]) | inhibition (OVCAR-5 [5]) | Activity [6] | inhibition (OVCAR-5 [7]) | inhibition (OVCAR-5 [8]) | Activity [9] | Activity [10] | Activity [11] | Activity [12] | Activity [13] | Activity [14] | Activity [15] | Activity [16] | Activity (SK-OV-3 [17]) | Activity [18] | Activity [19] | Ratio [20] | further results
Cc1cc(N(C)CCOCCOCCOCCOCCOCCC(=O)N[C@H](C(=O)N2C[C@@H](O)C[C@H]2C(=O)NCc2ccc(-c3scnc3C)cc2)C(C)(C)C)nc(Nc2ccc(NC(=O)Cc3ccccc3)cc2)n1 | inactive | inactive | inactive | inactive | inactive | inactive | inactive | inactive |  |  |  |  |  |  |  |  |  |  |  |  | 
Cc1cc(N(C)CCOCCOCCOCCOCCOCCC(=O)N[C@H](C(=O)N2C[C@H](O)C[C@H]2C(=O)NCc2ccc(-c3scnc3C)cc2)C(C)(C)C)nc(Nc2ccc(NC(=O)Cc3ccccc3)cc2)n1 |  | Active | Active | Active | Active |  | Active | Active | Dose-Dependent Effect | Tde | inactive | inactive | Dose-Dependent Effect | Active | inactive | inactive | inactive | Active | inactive | 8.8 | Activity (OVCAR-5 [21]): inactive; Activity [22]: inactive; Activity [23]: inactive; Activity [24]: Active; Activity [25]: Dose-Dependent Effect; Activity [26]: inactive
Cc1cc(N(C)CCOCCC(=O)N[C@H](C(=O)N2C[C@H](O)C[C@H]2C(=O)NCc2ccc(-c3scnc3C)cc2)C(C)(C)C)nc(Nc2ccc(NC(=O)Cc3ccccc3)cc2)n1 |  | Active | Active | Active | Active |  | Active | Active | Dose-Dependent Effect | Tde | inactive | inactive | Dose-Dependent Effect | Active | inactive | inactive | inactive | Active | inactive | > 12.8 | Activity (OVCAR-5 [21]): inactive; Activity [22]: inactive; Activity [23]: inactive; Kd [27]: > 100 µM; Activity [24]: Active; Activity [25]: Dose-Dependent Effect; Activity [26]: inactive
Cc1cc(N(C)CCOCCC(=O)N[C@H](C(=O)N2C[C@@H](O)C[C@H]2C(=O)NCc2ccc(-c3scnc3C)cc2)C(C)(C)C)nc(Nc2ccc(NC(=O)Cc3ccccc3)cc2)n1 | inactive | inactive | inactive | inactive | inactive | inactive | inactive | inactive |  |  |  |  |  |  |  |  |  |  |  |  | 
